Columns and labels:
Conditions in all cases: stereoisomer not certain
[1] = target: T1, OR51B5 (Homo sapiens) (UniProt Q9H339)
T1 sequence (whole entry): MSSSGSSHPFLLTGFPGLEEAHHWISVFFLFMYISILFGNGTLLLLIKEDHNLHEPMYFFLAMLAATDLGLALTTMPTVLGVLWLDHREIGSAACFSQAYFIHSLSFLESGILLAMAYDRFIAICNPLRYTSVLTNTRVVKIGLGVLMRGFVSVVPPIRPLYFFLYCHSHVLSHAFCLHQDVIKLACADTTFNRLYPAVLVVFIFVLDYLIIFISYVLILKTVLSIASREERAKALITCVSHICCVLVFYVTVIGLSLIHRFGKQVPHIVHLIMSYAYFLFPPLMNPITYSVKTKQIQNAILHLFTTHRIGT
Method in brief: (§1)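 Assay methods differ from source to source, frequently being transient luciferase assays in mammalian cell lines. For each receptor–molecule pair, the label responsive (active) applies when the original authors judged the measured signal statistically different from baseline, and non-responsive (inactive) applies otherwise.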

[2] = target: OR51A4 (Homo sapiens) (UniProt Q8NGJ6)
Sequence of OR51A4 (Homo sapiens) (Q8NGJ6 whole entry): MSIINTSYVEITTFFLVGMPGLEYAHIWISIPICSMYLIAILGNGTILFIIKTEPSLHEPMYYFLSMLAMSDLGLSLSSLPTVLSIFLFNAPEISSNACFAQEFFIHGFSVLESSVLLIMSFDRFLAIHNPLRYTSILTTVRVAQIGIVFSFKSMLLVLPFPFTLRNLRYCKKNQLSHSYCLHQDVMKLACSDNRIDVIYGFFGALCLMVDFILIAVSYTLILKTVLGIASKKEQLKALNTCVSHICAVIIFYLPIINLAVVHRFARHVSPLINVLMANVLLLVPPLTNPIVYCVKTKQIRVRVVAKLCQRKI
Method in brief: as §1

[3] = target: OR51A7 (Homo sapiens) (UniProt Q8NH64)
Sequence of OR51A7 (Homo sapiens) (Q8NH64 whole entry): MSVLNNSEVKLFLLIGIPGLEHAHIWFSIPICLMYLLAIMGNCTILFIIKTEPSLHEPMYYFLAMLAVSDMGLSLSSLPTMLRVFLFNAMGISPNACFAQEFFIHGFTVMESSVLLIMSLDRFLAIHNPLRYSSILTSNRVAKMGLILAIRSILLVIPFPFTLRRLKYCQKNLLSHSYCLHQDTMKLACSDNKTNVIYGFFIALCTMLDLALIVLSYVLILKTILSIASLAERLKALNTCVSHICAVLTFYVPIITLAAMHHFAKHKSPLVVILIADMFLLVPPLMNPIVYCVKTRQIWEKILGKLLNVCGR
Method in brief: as §1

[4] = target: OR51B2 (Homo sapiens) (UniProt Q9Y5P1)
Sequence of OR51B2 (Homo sapiens) (Q9Y5P1 whole entry): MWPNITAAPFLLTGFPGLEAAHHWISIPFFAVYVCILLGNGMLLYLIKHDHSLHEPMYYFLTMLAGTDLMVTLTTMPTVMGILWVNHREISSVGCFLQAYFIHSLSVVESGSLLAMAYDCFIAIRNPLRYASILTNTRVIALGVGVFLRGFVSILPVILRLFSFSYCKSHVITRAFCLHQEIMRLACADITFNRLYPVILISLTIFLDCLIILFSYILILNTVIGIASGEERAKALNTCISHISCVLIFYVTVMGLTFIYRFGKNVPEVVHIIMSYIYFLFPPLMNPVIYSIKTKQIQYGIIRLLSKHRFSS
Method in brief: as §1

[5] = target: OR51B4 (Homo sapiens) (UniProt Q9Y5P0)
Sequence of OR51B4 (Homo sapiens) (Q9Y5P0 whole entry): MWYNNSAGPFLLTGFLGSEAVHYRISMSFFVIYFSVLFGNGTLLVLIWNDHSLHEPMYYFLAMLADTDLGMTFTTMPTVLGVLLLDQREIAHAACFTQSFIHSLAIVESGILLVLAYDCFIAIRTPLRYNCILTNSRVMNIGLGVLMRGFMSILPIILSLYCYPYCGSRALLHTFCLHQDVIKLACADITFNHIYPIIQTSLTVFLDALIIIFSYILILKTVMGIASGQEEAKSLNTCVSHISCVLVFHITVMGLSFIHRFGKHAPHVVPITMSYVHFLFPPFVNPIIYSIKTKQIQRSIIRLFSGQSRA
Method in brief: as §1

[6] = target: OR51B6 (Homo sapiens) (UniProt Q9H340)
Sequence of OR51B6 (Homo sapiens) (Q9H340 whole entry): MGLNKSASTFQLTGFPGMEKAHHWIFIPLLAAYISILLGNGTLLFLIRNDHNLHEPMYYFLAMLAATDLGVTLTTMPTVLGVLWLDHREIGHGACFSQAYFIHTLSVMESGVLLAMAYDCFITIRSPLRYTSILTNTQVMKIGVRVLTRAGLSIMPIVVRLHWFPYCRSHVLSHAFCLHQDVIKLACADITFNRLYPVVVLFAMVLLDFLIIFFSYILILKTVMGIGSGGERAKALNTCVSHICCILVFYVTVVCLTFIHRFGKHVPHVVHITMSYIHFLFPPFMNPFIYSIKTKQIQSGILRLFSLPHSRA
Method in brief: as §1

[7] = target: OR51D1 (Homo sapiens) (UniProt Q8NGF3)
Sequence of OR51D1 (Homo sapiens) (Q8NGF3 whole entry): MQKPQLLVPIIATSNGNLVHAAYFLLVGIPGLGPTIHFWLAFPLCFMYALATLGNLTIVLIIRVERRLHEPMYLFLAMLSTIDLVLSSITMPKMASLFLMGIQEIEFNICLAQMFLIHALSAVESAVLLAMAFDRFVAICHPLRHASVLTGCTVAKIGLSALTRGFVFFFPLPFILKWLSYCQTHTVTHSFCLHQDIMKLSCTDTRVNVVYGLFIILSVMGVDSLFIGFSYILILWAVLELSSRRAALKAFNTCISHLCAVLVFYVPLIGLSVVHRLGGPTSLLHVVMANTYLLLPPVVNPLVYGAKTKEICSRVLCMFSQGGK
Method in brief: as §1

[8] = target: T2, OR51E2 (Homo sapiens) (UniProt Q9H255)
T2 sequence (whole entry): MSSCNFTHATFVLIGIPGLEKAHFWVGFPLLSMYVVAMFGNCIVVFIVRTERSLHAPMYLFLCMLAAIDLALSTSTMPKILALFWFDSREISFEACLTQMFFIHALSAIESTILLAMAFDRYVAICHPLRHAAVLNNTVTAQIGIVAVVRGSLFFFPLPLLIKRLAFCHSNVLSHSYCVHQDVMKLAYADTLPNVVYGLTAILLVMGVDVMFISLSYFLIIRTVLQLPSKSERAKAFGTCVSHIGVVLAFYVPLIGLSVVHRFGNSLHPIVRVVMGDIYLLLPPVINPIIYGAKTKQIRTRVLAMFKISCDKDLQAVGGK
Method in brief: as §1

[9] = target: T3, OR51E1 (Homo sapiens) (UniProt Q8TCB6)
T3 sequence (whole entry): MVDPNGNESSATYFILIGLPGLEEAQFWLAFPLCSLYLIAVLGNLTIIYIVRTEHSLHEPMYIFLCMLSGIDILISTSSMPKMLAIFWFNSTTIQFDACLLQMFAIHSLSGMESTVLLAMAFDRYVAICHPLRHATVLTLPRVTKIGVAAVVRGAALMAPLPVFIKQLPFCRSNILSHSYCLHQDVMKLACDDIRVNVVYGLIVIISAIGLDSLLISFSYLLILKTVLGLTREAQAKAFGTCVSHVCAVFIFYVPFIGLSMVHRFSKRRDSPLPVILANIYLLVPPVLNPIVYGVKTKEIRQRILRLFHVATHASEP
Method in brief: as §1

[10] = target: OR51E1 (Homo sapiens) (UniProt Q8TCB6); remark: listed apart in the source
Method in brief: as §1
Target sequence in this assay (Q8TCB6 whole entry): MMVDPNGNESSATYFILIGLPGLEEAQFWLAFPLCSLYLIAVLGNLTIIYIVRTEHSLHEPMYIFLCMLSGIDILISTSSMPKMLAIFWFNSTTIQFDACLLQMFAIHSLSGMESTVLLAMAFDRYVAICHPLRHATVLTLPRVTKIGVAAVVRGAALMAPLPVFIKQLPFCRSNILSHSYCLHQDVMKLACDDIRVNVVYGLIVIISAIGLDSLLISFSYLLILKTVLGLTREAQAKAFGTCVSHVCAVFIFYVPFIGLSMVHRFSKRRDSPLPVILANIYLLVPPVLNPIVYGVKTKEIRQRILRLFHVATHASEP

Measured: odorant receptor agonist call

Cc1cccc(C)c1
inactive: [1]

Cc1c([N+](=O)[O-])c(C)c([N+](=O)[O-])c(C(C)(C)C)c1[N+](=O)[O-]
inactive: [2] | [3] | [4] | [5] | [1] | [6] | [7] | [8]

O=c1cc(O)c2ccccc2o1
inactive: [9] | [8]

C=CCc1ccccc1
inactive: [9] | [8]

CCC1CCC(=O)O1 (stereo unspecified)
inactive: [9] | [8]

COc1ccc(C=O)cc1
inactive: [1]

C=CCOC(=O)Cc1ccccc1
inactive: [2] | [3] | [4] | [5] | [1] | [6] | [7] | [10] | [9] | [8]

Reference: the M2OR odorant receptor database
